Legend:
Assay type in all cases: nucleic-acid assay
Nucleic Acid [1] = assay: Binding affinity to synthetic double stranded DNA D1 at 1.5 uM at pH 7.2 by thermal denaturation study
Procedure, shortened: (§1)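 Parallel triplex melting: target duplex assembled from strands at 1.0 µM each, TFO third strand added at 1.5 µM. Buffer 20 mM sodium cacodylate, 100 mM NaCl, 10 mM MgCl₂, at the pH of the line. Samples heated to 80 °C for 5 min, cooled to 5 °C and held 30 min. Absorbance read at 260 nm while heating at 1.0 °C/min; Tm taken as the first-derivative maximum.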

Nucleic Acid [2] = assay: Binding affinity to synthetic oligonucleotide ON19 at 1.0 uM at pH 7.2 by thermal denaturation study
Procedure, shortened: (§2)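 Duplex melting: complementary strands at 1.0 µM each in 20 mM sodium cacodylate, 100 mM NaCl, 10 mM MgCl₂, at the pH of the line. Annealed at 80 °C for 5 min, then cooled to 5 °C and held 30 min. UV absorbance read at 260 nm with heating at 1.0 °C/min; Tm is the maximum of the first-derivative curve.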

Nucleic Acid [3] = assay: Binding affinity to synthetic double stranded DNA D4 at 1.5 uM at pH 6.0 by thermal denaturation study; procedure, shortened: as §1
Nucleic Acid [4] = assay: Binding affinity to synthetic oligonucleotide ON18 at 1.0 uM at pH 6.0 by thermal denaturation study; procedure, shortened: as §2
Nucleic Acid [5] = assay: Binding affinity to synthetic oligonucleotide ON20 at 1.0 uM at pH 7.0 by thermal denaturation study
Procedure, shortened: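 DNA/RNA antiparallel duplex: each strand at 1.0 µM in 10 mM sodium phosphate, 140 mM NaCl, 1 mM EDTA, pH 7.0. Heated to 80 °C for 5 min, cooled to 5 °C and held 30 min. Absorbance followed at 260 nm during a 1.0 °C/min temperature ramp; Tm is the first-derivative maximum.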

Nucleic Acid [6] = assay: Binding affinity to synthetic double stranded DNA D1 at 1.5 uM at pH 6.0 by thermal denaturation study; procedure, shortened: as §1
Nucleic Acid [7] = assay: Binding affinity to synthetic double stranded DNA D1 at 1.5 uM at pH 5.0 by thermal denaturation study; procedure, shortened: as §1
Nucleic Acid [8] = assay: Binding affinity to synthetic double stranded DNA D2 at 1.5 uM at pH 6.0 by thermal denaturation study; procedure, shortened: as §1
Nucleic Acid [9] = assay: Binding affinity to synthetic double stranded DNA D3 at 1.5 uM at pH 6.0 by thermal denaturation study; procedure, shortened: as §1
Nucleic Acid [10] = assay: Binding affinity to synthetic oligonucleotide ON19 at 1.0 uM at pH 6.0 by thermal denaturation study; procedure, shortened: as §2

Cc1cn([C@H]2C[C@H](OP(=O)(O)OC[C@H]3O[C@@H](n4ccc(N)nc4=O)C[C@@H]3OP(=O)(O)OC[C@H]3O[C@@H](n4cc(C)c(=O)[nH]c4=O)C[C@@H]3OP(=O)(O)OC[C@H]3O[C@@H](n4cc(C)c(=O)[nH]c4=O)C[C@@H]3OP(=O)(O)OC[C@H]3O[C@@H](n4cc(C)c(=O)[nH]c4=O)C[C@@H]3O[PH](O)(O)OC[C@H]3O[C@@H](n4cc(C)c(=O)[nH]c4=O)C[C@@H]3OP(=O)(O)OC[C@H]3O[C@@H](n4cc(C)c(=O)[nH]c4=O)C[C@@H]3OP(=O)(O)OC[C@H]3O[C@@H](n4cc(C)c(=O)[nH]c4=O)C[C@@H]3O)[C@@H](COC[C@H](CCOc3ccc(-c4nc5c6ccccc6c6ccccc6c5[nH]4)cc3)OP(=O)(O)O[C@H]3C[C@H](n4cc(C)c(=O)[nH]c4=O)O[C@@H]3COP(=O)(O)O[C@H]3C[C@H](n4cc(C)c(=O)[nH]c4=O)O[C@@H]3COP(=O)(O)O[C@H]3C[C@H](n4ccc(N)nc4=O)O[C@@H]3COP(=O)(O)O[C@H]3C[C@H](n4ccc(N)nc4=O)O[C@@H]3COP(=O)(O)O[C@H]3C[C@H](n4ccc(N)nc4=O)O[C@@H]3COP(=O)(O)O[C@H]3C[C@H](n4ccc(N)nc4=O)O[C@@H]3CO)O2)c(=O)[nH]c1=O
Tm (Nucleic Acid [1]): 26 °C
Tm (Nucleic Acid [2]): 50.5 °C
Tm (Nucleic Acid [3]): 31.5 °C
Tm (Nucleic Acid [4]): 31.5 °C
Tm (Nucleic Acid [5]): 53 °C
Tm (Nucleic Acid [6]): 46.5 °C
Tm (Nucleic Acid [7]): 59.5 °C
Tm (Nucleic Acid [8]): 23 °C
Tm (Nucleic Acid [9]): 29.5 °C
Tm (Nucleic Acid [10]): 50.5 °C
